In article PMC3025495 (The lancet oncology, 2010):
Read-outs that look alike come from different tables or passages of the source.

What was measured:
[1] = test system: BH3-only proteins; conditions: no reference printed with the sentence; cited from earlier work
[2] = test system: human hematopoietic progenitors: common myeloid precursors; test: Methylcellulose-based in vitro colony forming assay, common myeloid precursors; assay type: cell-based; conditions: read-out: IC50, growth inhibition of common myeloid precursors
[3] = test system: human hematopoietic progenitors: erythroid precursors; test: Methylcellulose-based in vitro colony forming assay, erythroid precursors; assay type: cell-based; conditions: read-out: IC50, growth inhibition of erythroid precursors
[4] = test system: circulating platelets; test: Pharmacodynamic effect on circulating platelets; assay type: in vivo, human; conditions: platelet nadir versus navitoclax AUC, n=35 patients
[5] = human, in vivo
[6] = test system: patients with relapsed or refractory lymphoid malignancies; conditions: in vivo
[7] = test system: animal models; test: Projected effective exposure from animal models; assay type: in vivo; conditions: based on animal models
[8] = test system: hematological cell lines; conditions: in 11 of 23 hematological cell lines, ref [10]; cited from earlier work
[9] = test system: BCL-XL and BCL-2 over expressing prolymphocytic murine cell lines; conditions: coimmunoprecipitation; ref [11], [27]; cited from earlier work
[10] = Pharmacokinetic profile in patients
[11] = clinical; conditions: human, in vivo
[12] = test system: murine xenograft model of acute lymphocytic leukemia; conditions: ref [11]; cited from earlier work
[13] = test system: BCL-2 dependent human small cell lung cancer (SCLC) cell line; conditions: within 2 hours of treatment; ref [11], [27]; cited from earlier work
[14] = test system: relapsed/refractory lymphoid malignancies; test: Tumor response and survival; assay type: in vivo, human
[15] = test system: CD3+ cells (T-cells); test: Pharmacodynamic effect on circulating CD3+ cells; assay type: in vivo, human; conditions: after 14 days of drug exposure (day 14 of cycle 1), at least 200 mg
Method in brief: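 Patients with relapsed or refractory lymphoid malignancies took the test compound orally each day. Two schedules were used: days 1–14 of a 21-day cycle, or continuous dosing after a 150 mg lead-in lasting 7–14 days. Circulating CD3+ counts were compared with baseline. The P-value for the change from baseline came from a Sign-test because the data were skewed.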

[16] = test system: patients with relapsed or refractory lymphoid malignancies; test: Phase 1 dose-escalation study: toxicity and DLT
[17] = test system: xenograft model of mantle cell lymphoma; conditions: ref [11]; cited from earlier work
[18] = test system: patients; conditions: cited from earlier work; for clinical activity: clinical testing, [24]; for clinical activity / on-target pharmacodynamic effects on platelets: ref [23]; for dose-limiting toxicities: gossypol ref [23], obatoclax ref [24]; for on-target pharmacodynamic effects on platelets: review of toxicities, [25]–[28]
[19] = Grade 1/2, Continuous (21/21) Schedule MTD 325 mg (N=5)
[20] = Grade 1/2, Intermittent (14/21) Schedule All Patients (N=38)
[21] = Grade 3/4, Continuous (21/21) Schedule All Patients (N=17)
[22] = Grade 3/4, Continuous (21/21) Schedule MTD 325 mg (N=5)
[23] = Grade 3/4, Intermittent (14/21) Schedule All Patients (N=38)
[24] = Grade 3/4, Intermittent (14/21) Schedule MTD 315 mg (N=9)

CN(C)CC[C@H](CSc1ccccc1)Nc1ccc(S(=O)(=O)NC(=O)c2ccc(N3CCN(Cc4ccccc4-c4ccc(Cl)cc4)CC3)cc2)cc1[N+](=O)[O-] [ABT-737]
binding affinity relative to previously reported compounds [1]: two to three orders of magnitude greater | IC50 [2]: 900 nM | IC50 [3]: 1000 nM

CC1(C)CCC(c2ccc(Cl)cc2)=C(CN2CCN(c3ccc(C(=O)NS(=O)(=O)c4ccc(N[C@H](CCN5CCOCC5)CSc5ccccc5)c(S(=O)(=O)C(F)(F)F)c4)cc3)CC2)C1 [Navitoclax]
severity of the platelet nadirs [4]: concentration dependent | dose levels at which projected effective exposure was achieved [5]: at least 315 mg/day | t½ ([5]; 315 mg): 15·1 ± 3·0 h | increase of oral bioavailability by food ([5]; po): approximately 20% | CL/F (apparent oral clearance) ([5]; po, 315 mg): 4·1 ± 2·1 L/h | All Infections, patients n (%) ([6]; human): 14 (82%) | Herpes Zoster, patients n (%) ([6]; human): 1 (6%) | dose selected for phase II study ([6]; human): 325 mg | grade 1/2 fatigue, number of patients ([6]; human): 21 patients | grade 3/4 neutropenia, number of patients ([6]; human): 17 patients | grade 3/4 thrombocytopenia, number of patients ([6]; human): 29 patients | recommended phase 2 dose ([6]; human): 325 g/day | patients who developed respiratory infections and/or bronchitis [6]: Eight | patients who withdrew their consent for treatment [6]: 6 patients | projected effective exposure (AUC) [7]: 55000 to 88000 ng·h/mL | EC50 [8]: < 1000 nM | BIM:BCL-2 family protein interactions [9]: dose-dependent decrease | time to peak concentrations (Cmax) post-dose ([10]; 14/21-day schedule, overall): approximately 9 hours | detection in urine (renal elimination) ([10]; 24-hour urine collection after dosing on C1 D–3): could not be detected | dose dependence of exposure ([10]; between 10 mg and 440 mg): dose-proportional | half-life [11]: ~17 h | tumor response in xenograft [12]: durable and complete tumor regressions | cytochrome c [13]: increase | cytosolic BAX [13]: dose-dependent decrease | median PFS ([14]; 16 patients with follicular lymphoma, IQR 42-92): 88 days | patients achieving a PR ([14]; CLL/SLL patients with measurable adenopathy): 8 of 16 | PR in NK/T-cell lymphoma ([14]; NK/T-cell lymphoma): single patient | median overall survival ([14]; all 20 patients with CLL/SLL): has not been reached | median PFS ([14]; all 20 patients with CLL/SLL, IQR 49-309): 246 days | reduction in leukemia cells ([14]; all seven patients with CLL): ≥ 50% | patients with measurable tumor reduction ([14]; follicular lymphoma): 6 of 16 | patients with some tumor reduction ([14]; patients with evaluable adenopathy, all dose levels): 21 of 46 | cycles until response, median (range) ([14]; responders across dose levels and tumor types): 3.5 (2–10) cycles | median reduction of circulating CD3+ cells [15]: 241 CD3+ cells/µl | All Infections, patients n (%) [16, 19]: 5 (100%) | Herpes Zoster, patients n (%) [16, 19]: 1 (20%) | All Infections, patients n (%) [16, 20]: 25 (66%) | Herpes Zoster, patients n (%) [16, 20]: 0 | All Infections, patients n (%) ([16]; Grade 1/2, Intermittent (14/21) Schedule MTD 315 mg (N=9)): 8 (89%) | All Infections, patients n (%) [16, 21]: 0 | Herpes Zoster, patients n (%) [16, 21]: 0 | All Infections, patients n (%) [16, 22]: 0 | Herpes Zoster, patients n (%) [16, 22]: 0 | All Infections, patients n (%) [16, 23]: 6 (16%) | Herpes Zoster, patients n (%) [16, 23]: 1 (3%) | All Infections, patients n (%) [16, 24]: 1 (11%) | Herpes Zoster, patients n (%) [16, 24]: 0 | safe tolerated dose ([16]; intermittent (14/21) schedule, oral once daily): 315 mg | patients who required at least one dose reduction ([16]; overall dose levels): 11 patients | effect on cure rate of rituximab plus chemotherapy [17]: significantly improved

Cc1cc2c(C(C)C)c(O)c(O)c(C=O)c2c(O)c1-c1c(C)cc2c(C(C)C)c(O)c(O)c(C=O)c2c1O [gossypol]
clinical activity [18]: little to no clinical activity | dose-limiting toxicities [18]: gastrointestinal side effects | on-target pharmacodynamic effects on platelets [18]: no on-target pharmacodynamic effects on platelets

COC1=CC(c2cc3ccccc3[nH]2)=N/C1=C\c1[nH]c(C)cc1C [obatoclax]
clinical activity [18]: little to no clinical activity | dose-limiting toxicities [18]: Infusion-related somnolence and neurologic symptoms | on-target pharmacodynamic effects on platelets [18]: no on-target pharmacodynamic effects on platelets
